Measurements from ChEMBL document CHEMBL4699419, “Antileishmanial assessment of isoxazole derivatives against L. donovani” (RSC Med Chem, 2020).
Activity calls are given as the source filed them. No cut-off for these calls is given here.

Tests used:
[1] = Selectivity index, ratio of CC50 for mouse J774.A1 cells to IC50 for amastigote form of Leishmania donovani MHOM/IN/80/Dd8; type: toxicity; details: read-out: Ratio CC50/IC50
How it was run: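 Macrophages infected at a 1:10 ratio with stationary promastigotes, then treated 72 h at 37 °C; luminescence read with Steady-Glo. IC50 values from probit analysis.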

Leishmania donovani [2] = test: (§1) Antileishmanial activity against Leishmania donovani amastigotes infected in golden hamster assessed as reduction in parasite burden in spleen at 50 mg/kg, ip initiated after 2 days of pre-treatment biopsy administered for 5 days and measured on day 7 by giemsa staining based assay relative to control; type: functional; details: for inhibition: time 7.0 day; for inhibition in vivo at 50 mg/kg: 168 h, time 7 day
How it was run: (§2)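 Male inbred golden hamsters, 40–45 g, infected with L. donovani. Animals with +1 infection on pre-treatment spleen biopsy randomized, five per group. Intraperitoneal dosing in a vehicle of 10% Tween-80/ethanol (70:30) in ddH2O, 10% final, began 2 days after biopsy and ran 5 consecutive days; vehicle-only controls. Giemsa-stained spleen biopsies taken on day 7 or 28; percentage inhibition computed from initial, treated and untreated-control amastigote counts.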

Leishmania donovani [3] = test: Antileishmanial activity against late log phase promastigote stage of Leishmania donovani MHOM/IN/80/Dd8 harboring luciferase reporter gene incubated for 72 hrs by Steady-Glo luminescence assay; type: functional, organism-based; details: Leishmania donovani, MHOM/IN/80/Dd8, 72 h; read-out: IC50
How it was run: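 Luciferase-transfected promastigotes kept at 25 ± 1 °C in medium 199 + 10% heat-inactivated FCS + G418 (20 μg ml–1). Late-log cells (5 × 10^5 per well) grown 72 h with graded compound concentrations from DMSO, DMSO dilution controls. Aliquot mixed 1:1 with Steady-Glo, luminescence (RLU) read; % inhibition vs control. IC50 by Probit regression, three independent experiments.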

[4] = Cytotoxicity against mouse J774A1 cells assessed as reduction in cell viability incubated for 48 hrs by MTT assay; type: cell-based, J774.A1
How it was run: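 J774A.1 macrophages, 0.2 × 10^6 per well, incubated overnight at 37 °C in 5% CO2, then exposed to compounds in DMSO for 48 h, with DMSO dilutions as controls. Viability read by MTT formazan at 600 nm. CC50 = 50% viability reduction versus medium-only cells, from probit regression; three independent experiments.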

Leishmania donovani [5] = test: Antileishmanial activity against Leishmania donovani MHOM/IN/80/Dd8 promastigotes harboring luciferase reporter gene infected in mouse J774 cells assessed as inhibition of amastigote growth incubated for 72 hrs by Steady-Glo luminescence assay; type: functional, organism-based; details: Leishmania donovani, MHOM/IN/80/Dd8, J774, 72 h; read-out: IC50
How it was run: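 J774A.1 mouse macrophages (2 × 10^5 per well, RPMI-1640 + 10% FCS, 37 °C CO2) infected after 24 h with stationary-phase luciferase-transgenic promastigotes at 1:10 macrophage:parasite; compounds in complete medium for 72 h at 37 °C. Medium swapped for PBS, Steady-Glo added, luminescence read; % inhibition vs untreated control RLU. IC50 by Probit log dose/response regression, three independent experiments.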

Leishmania donovani [6] = test: as §1, with “28” for “7”; type: functional; details: for inhibition: time 28.0 day; for inhibition in vivo at 50 mg/kg: 672 h, time 28 day; how it was run: as §2
Leishmania amazonensis [7] = test: Antileishmanial activity against promastigote form of Leishmania amazonensis; type: functional, organism-based
Leishmania amazonensis [8] = test: Antileishmanial activity against intracellular amastigote stage of Leishmania amazonensis; type: functional, organism-based

| IC50 (Leishmania amazonensis [7]) [µM] | IC50 (Leishmania amazonensis [8]) [µM] | Compound | selectivity ratio [1] | inhibition (Leishmania donovani [2]) | IC50 (Leishmania donovani [3]) [µM] | CC50 at 48 h [4] [µM] | IC50 (Leishmania donovani [5]) [µM] | inhibition (Leishmania donovani [6]) | inhibition in vivo at 50 mg/kg (Leishmania donovani [2]) [%] | inhibition in vivo at 50 mg/kg (Leishmania donovani [6]) [%] |
| --- | --- | --- | --- | --- | --- | --- | --- | --- | --- | --- |
| – | – | COC(=O)c1c(NCCCCNc2ccnc3cc(Cl)ccc23)noc1-c1ccccc1[N+](=O)[O-] | 8.99 | inactive | 1.95 | 77.7 | 8.63 | inactive | – | – |
| 18.3 | 2.9 | COc1cc(-c2cc(-c3ccc4c(c3)OCO4)no2)cc(OC)c1OC | – | – | – | – | – | – | – | – |
| 18.3 | 2.9 | COc1cc(-c2cc(-c3cc(OC)c(OC)c(OC)c3)on2)cc(OC)c1OC | – | – | – | – | – | – | – | – |
| – | – | COC(=O)c1c(NCCCNc2ccnc3cc(Cl)ccc23)noc1-c1ccc(Cl)cc1Cl | 9.67 | – | 3.82 | 31.1 | 3.21 | – | 62 | 9.23 |
| – | – | COC(=O)c1c(NCc2ccc(Cl)cc2)noc1-c1cc2c(cc1[N+](=O)[O-])OCO2 | 7 | – | 15.5 | 33 | 4.59 | – | 13.5 | 2.08 |
| – | – | O=C(NCc1cccc(Cl)c1Cl)c1c([N+](=O)[O-])noc1-c1ccc(Cl)cc1 | 3.76 | – | 2.9 | 73.7 | 19.6 | – | – | – |
| – | – | COC(=O)c1c(NCCCCNc2ccnc3cc(Cl)ccc23)noc1-c1ccccc1F | 3.56 | – | 10.6 | 70.9 | 19.9 | – | – | – |
| – | – | O=C(Nc1ccccc1)c1c([N+](=O)[O-])noc1-c1ccc(Cl)cc1 | 25.1 | – | 2.81 | 89.3 | 3.56 | – | – | – |
| – | – | O=C(NCc1cccc(Br)c1)c1c([N+](=O)[O-])noc1-c1ccc(Cl)cc1Cl | 9.19 | – | 3.05 | 71.2 | 7.74 | – | – | – |
| – | – | COC(=O)c1c(NCCNc2ccnc3cc(Cl)ccc23)noc1-c1ccccc1F | 2.32 | – | 1.73 | 3.42 | 1.47 | – | – | – |
| – | – | COC(=O)c1c(NCCCCNc2ccnc3cc(Cl)ccc23)noc1-c1ccc([N+](=O)[O-])cc1 | 73.8 | – | 2.85 | 136 | 1.84 | – | – | – |
| – | – | COC(=O)c1c(NCCNc2ccnc3cc(Cl)ccc23)noc1-c1ccccc1[N+](=O)[O-] | 3.94 | – | 3.45 | 73.6 | 18.7 | – | – | – |
| – | – | COC(=O)c1c(NCc2ccccc2)noc1-c1ccc([N+](=O)[O-])cc1 | 6.16 | – | 3.9 | 85.4 | 13.8 | – | 44 | 75.2 |
| – | – | COC(=O)c1c([N+](=O)[O-])noc1-c1cccc(-c2ncoc2C)c1 | 2.5 | – | 0.86 | 18.4 | 7.1 | – | – | – |
| – | – | COC(=O)c1c(NCc2ccc(Cl)cc2)noc1-c1ccc([N+](=O)[O-])cc1 | 9.93 | – | 3.79 | 78.3 | 7.88 | – | – | – |
| – | – | COC(=O)c1c(NCCCN2CCOCC2)noc1-c1ccc(Cl)cc1Cl | 3.44 | – | 2.58 | 73 | 21.2 | – | – | – |
| – | – | COC(=O)c1c(NCCCCNc2ccnc3cc(Cl)ccc23)noc1-c1cc2c(cc1[N+](=O)[O-])OCO2 | 7.97 | – | 4.5 | 67.7 | 8.49 | – | 20 | 4.38 |
| – | – | COc1ccc(CNC(=O)c2c([N+](=O)[O-])noc2-c2ccc(Cl)cc2)cc1 | 9.5 | – | 2.67 | 89.5 | 9.41 | – | – | – |
| – | – | COC(=O)c1c(NCCNc2ccnc3cc(Cl)ccc23)noc1-c1ccc([N+](=O)[O-])cc1 | 4.16 | inactive | 1.87 | 3.79 | 0.91 | inactive | – | – |
| – | – | COC(=O)c1c([N+](=O)[O-])noc1-c1ccccc1Cl | 4.82 | – | 2.72 | 80 | 16.6 | – | – | – |

| IC50 (Leishmania amazonensis [7]) [µM] | IC50 (Leishmania amazonensis [8]) [µM] | Compound | selectivity ratio [1] | inhibition (Leishmania donovani [2]) | IC50 (Leishmania donovani [3]) [µM] | CC50 at 48 h [4] [µM] | IC50 (Leishmania donovani [5]) [µM] | inhibition (Leishmania donovani [6]) | inhibition in vivo at 50 mg/kg (Leishmania donovani [2]) [%] | inhibition in vivo at 50 mg/kg (Leishmania donovani [6]) [%] |
| --- | --- | --- | --- | --- | --- | --- | --- | --- | --- | --- |
| – | – | COC(=O)c1c([N+](=O)[O-])noc1-c1ccccc1F | 2.19 | – | 2.87 | – | 16.1 | inactive | 36 | – |
| – | – | COC(=O)c1c(NCCCNc2ccnc3cc(Cl)ccc23)noc1-c1ccc([N+](=O)[O-])cc1 | 33.9 | – | 3.37 | 106 | 3.14 | – | – | – |
| – | – | COc1ccc(CNC(=O)c2c([N+](=O)[O-])noc2-c2ccc(Cl)cc2Cl)cc1 | 39.6 | – | 3.42 | 80.5 | 2.03 | – | – | – |
| – | – | COC(=O)c1c(NCCNc2ccnc3cc(Cl)ccc23)noc1-c1cc2c(cc1[N+](=O)[O-])OCO2 | 2.48 | – | 2.04 | 3.7 | 1.49 | – | – | – |
| – | – | COC(=O)c1c(NCCCCNc2ccnc3cc(Cl)ccc23)noc1-c1ccc(Cl)cc1Cl | 3.39 | – | 5.93 | 93.5 | 27.6 | – | – | – |
| – | – | COC(=O)c1c(NCCNc2cc(C(F)(F)F)nc3c(C(F)(F)F)cccc23)noc1-c1ccccc1F | 4.52 | – | 43.2 | 80.4 | 17.8 | – | – | – |
| – | – | COc1ccc(CNC(=O)c2c([N+](=O)[O-])noc2-c2ccc(Cl)cc2)cc1OC | 33 | – | 3.05 | 106 | 3.22 | – | – | – |
| – | – | COC(=O)c1c([N+](=O)[O-])noc1-c1cc(-c2ccccc2Cl)n(-c2ccccc2)n1 | 3.76 | – | 0.76 | 79.9 | 21.2 | – | – | – |
| – | – | O=C(Nc1ccccc1)c1c([N+](=O)[O-])noc1-c1ccc(Cl)cc1Cl | 11.3 | – | 2.68 | 67.3 | 5.97 | – | – | – |
| – | – | COC(=O)c1c(NCc2ccc(OC)cc2OC)noc1-c1ccc(Cl)cc1Cl | 6 | – | 8.34 | 32.1 | 5.48 | – | 50.9 | 38 |
| – | – | CCCNC(=O)c1c([N+](=O)[O-])noc1-c1ccc([N+](=O)[O-])cc1 | 3.57 | – | 3.07 | 76.2 | 21.3 | – | – | – |
| – | – | COC(=O)c1c(NCc2ccc(C(C)(C)C)cc2)noc1-c1ccc([N+](=O)[O-])cc1 | 9.69 | – | 49.7 | 81.4 | 8.16 | – | – | – |
| – | – | COC(=O)c1c([N+](=O)[O-])noc1-c1ccc(Cl)cc1Cl | 4.49 | – | 1.82 | 19.7 | 4.38 | – | 39.5 | 29 |
| – | – | COC(=O)c1c([N+](=O)[O-])noc1-c1ccccc1Br | 1.08 | – | 0.34 | 34.8 | 32.2 | – | – | – |
| – | – | COC(=O)c1c(NCc2ccc(OC)cc2)noc1-c1ccc(Cl)cc1Cl | 1.5 | – | 3.09 | 34.6 | 23.9 | – | – | – |
| – | – | COC(=O)c1c(NCc2ccc(Cl)cc2)noc1-c1ccc(Cl)cc1Cl | 56.6 | – | 14.1 | 176 | 3.1 | inactive | 29.2 | – |
| – | – | COc1cccc(CNC(=O)c2c([N+](=O)[O-])noc2-c2ccc(Cl)cc2)c1 | 20 | – | 2.79 | 68.5 | 3.43 | – | – | – |
| – | – | COC(=O)c1c(NCCNc2ccnc3cc(Cl)ccc23)noc1-c1ccc(Cl)cc1Cl | 4.05 | – | 1.86 | 3.45 | 0.85 | inactive | 19.3 | – |
| – | – | O=C(NCc1ccc(F)cc1)c1c([N+](=O)[O-])noc1-c1ccc(Cl)cc1Cl | 1.7 | – | 2.46 | 86.4 | 50.6 | – | – | – |
| – | – | COC(=O)c1c(NCc2ccccc2)noc1-c1ccc(Cl)cc1Cl | 32.8 | – | 35.4 | 54.1 | 1.65 | – | – | – |
